FLuc inh counter = firefly luciferase enzyme inhibitors, primary screen, artefact control for luciferase-based inhibitor screens, biochemical, luminescence, ATPLite | Luciferin 4-monooxygenase (Photinus pyralis), P08659 | 10 min | inhibition, % at 10 µM | actives 1.5% (n = 200,000) | AID 1006, 2008;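 active = inhibition above about 50% when tested at 10 µM, limit read from the data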
Target sequence (P08659 whole entry, looked up): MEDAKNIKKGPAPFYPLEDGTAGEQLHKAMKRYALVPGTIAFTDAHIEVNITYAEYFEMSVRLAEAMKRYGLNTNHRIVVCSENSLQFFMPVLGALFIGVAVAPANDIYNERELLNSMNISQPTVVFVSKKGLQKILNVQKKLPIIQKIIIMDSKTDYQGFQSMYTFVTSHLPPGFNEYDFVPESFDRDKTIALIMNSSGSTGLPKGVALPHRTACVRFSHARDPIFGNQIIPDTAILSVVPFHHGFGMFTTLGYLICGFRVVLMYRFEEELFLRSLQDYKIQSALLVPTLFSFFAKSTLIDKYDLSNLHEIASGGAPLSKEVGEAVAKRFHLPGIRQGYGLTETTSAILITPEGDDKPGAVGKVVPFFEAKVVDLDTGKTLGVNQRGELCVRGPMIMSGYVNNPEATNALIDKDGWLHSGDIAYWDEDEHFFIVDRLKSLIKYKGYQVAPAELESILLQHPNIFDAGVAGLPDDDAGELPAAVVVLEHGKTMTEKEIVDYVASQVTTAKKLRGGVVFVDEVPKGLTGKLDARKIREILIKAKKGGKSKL
TRAIL sens C8 = viability loss with TRAIL in NB7+C8 cells, primary screen, TRAIL sensitizer project, cell-based, ATPlite luminescence; inhibition (viability loss, TRAIL sensitization), % at 10 µM; actives 1% (n = 360,000); AID 624354, 2012;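 active = compounds causing at least 50% loss of cell viability in the single-dose screen, relative to plate controls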
PPC-1+TRAIL kill = compounds killing PPC-1 cancer cells with TRAIL present, primary screen, TRAIL potentiator project, ATPLite luminescence, uHTS; actives 0.41% (n = 220,000); PPC-1 cells + TRAIL, ATPLite viability luminescence; cell killing (% activity), % at 4 µM or 5 µM;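 active = cell killing above 50% in the first pass at 4 µM, then a duplicate retest at 5 µM averaging 50% or more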;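 note: plate controls were cells with TRAIL plus DMSO for no effect and medium-only wells lacking cells for full effect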
HSP90 refold inh = HSP90 inhibitors, primary screen, cell lysate, luminescence. Heat shock protein HSP 90 (rabbit reticulocyte lysate; luciferase refolding). Rabbit reticulocyte lysate, luciferase refolding luminescence, 3 h. inhibition, % at 5.6 µM. actives 0.91% (n = 290,000). AID 1789, 2009;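 active = inhibition above the screen-wide mean plus 3 SD, computed separately per campaign, cut at about 16% in these data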;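 note: 0% = DMSO wells and 100% = 60 µM geldanamycin wells; inhibitors lower the luminescence because luciferase stays unfolded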
FLuc stim CS = FLuc activators, initial screening, artefact control for FLuc-dependent activation tests, biochemical, ATPlite luminescence | Luciferin 4-monooxygenase (Photinus pyralis), P08659 | ATPlite luciferase biochemical, 10 min; 0 = ATP-free wells, 1 = DMSO control | activation factor at 10 µM | 200,000 tested, under 10 active | AID 1027, 2008;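 active = luciferase activation factor, scaled between plate controls, of at least 2 with compound at 10 µM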
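test system = cell-free luciferase reagent | medium = PBS as buffer for the ATP substrate | dosing = test compounds dosed from 2 mM stocks in 100% DMSO | incubation = 10 min at ambient temperature | detection = luminescence measurement of luciferase light output | benchmarks = low control with PBS replacing ATP, high control enzyme plus ATP without compound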
An asterisk follows results filed as active; nt = no result shown. Most compounds without a hit are left out; they make up all but 2% or so of the library.

SMILES	FLuc inh counter	TRAIL sens C8	PPC-1+TRAIL kill	HSP90 refold inh	FLuc stim CS
COCCn1c(=NC(=O)C(C)(C)C)sc2cc([N+](=O)[O-])ccc21	-2.5	9.2	17.4	-4.4	1
COc1cccc(C(=O)Nc2cccc(-c3ccc(N4CCOCC4)nn3)c2)c1OC	nt	67.0*	nt	nt	nt
CS(=O)(=O)Nc1cccc(NC(=O)C2Cc3c(-c4cccc(F)c4)ccnc3O2)c1 (stereo not drawn)	nt	69.7*	nt	nt	nt
Cc1ccc(-n2c(C)cc(C(=O)CSc3nncs3)c2C)cc1	53.7*	35.7	21.3	1.2	0.5
COc1ccc(-n2nc(C(=O)NCC(=O)NCCCN3CC(C)CC(C)C3)c3ccccc3c2=O)cc1OC (stereo not drawn)	nt	-2.4	nt	-1.6	nt
Cn1nc(C(C)(C)C)cc1N1C(=O)CCC1(C)C(=O)NCc1ccccc1 (stereo not drawn)	nt	1.1	nt	nt	nt
O=C(Nc1ncc2c(n1)CC(c1ccco1)CC2=O)c1ccccc1 (stereo not drawn)	-9.5	0.3	58.0*	11.2	1.1
O=c1ccc(-c2ccccc2)no1	nt	2.1	2.1	-1.0	nt
Nc1cc(N)nc(SCc2ccccc2Cl)n1	nt	-7.2	nt	nt	nt
COc1ccc2oc(=O)c(C(=O)Nc3cccc(C(C)=O)c3)cc2c1	nt	18.6	nt	-0.2	nt
Cc1ccc(/C=C(\C#N)C(=O)Nc2ccccn2)o1	67.5*	29.6	5.0	-4.7	0.3
CCC(=O)Oc1ccc(NC(=O)c2ccco2)cc1	60.9*	-1.5	12.8	0.7	0.4
Cn1cccc1C(=O)NC(=O)COC(=O)c1ccc(S(C)(=O)=O)c([N+](=O)[O-])c1	nt	8.4	nt	nt	nt
O=C(NC1=C(NC2CCS(=O)(=O)C2)C(=O)c2ccccc2C1=O)c1ccccc1 (stereo not drawn)	-0.1	51.7*	22.8	3.2	1
COc1ccc2sc(N(CCCN(C)C)C(=O)c3ccc(S(=O)(=O)N4CCCC4)cc3)nc2c1	nt	16.0	nt	nt	nt
CCc1sc(C(=O)Nc2ccc3c(c2)OCCO3)cc1Br	nt	50.2*	nt	-4.4	nt
Cc1cccc(-n2ncc3c(N4CCC(C)CC4)ncnc32)c1	44.2	50.1*	21.7	-0.8	0.6
CCc1nnc(NC(=O)Nc2ccccc2OC)s1	-2.6	-0.8	18.9	-2.9	1
CC1CCCC(NC(=O)CN2C(=O)c3cccnc3Oc3ccc(Cl)cc32)C1C (stereo not drawn)	nt	2.6	nt	-0.7	nt
CN(C)CCCN(C(=O)c1ccc(S(=O)(=O)N2CCc3ccccc3C2)cc1)c1nc2ccc(F)cc2s1	nt	84.8*	nt	8.5	nt
COc1ccc(-c2ccnc3c(C(=O)O)cnn23)cc1	-6.5	2.0	18.7	1.0	1.1
O=C1c2cccc3c([N+](=O)[O-])ccc(c23)C(=O)N1c1ccccn1	2.6	50.7*	3.6	0.0	1
Nc1nc(Cl)nc(N(c2ccccc2)c2ccccc2)n1	-6.4	-4.8	3.9	-2.1	1.1
COC(=O)c1ccc(CN2C(=O)c3ccccc3S2(=O)=O)cc1	-5.6	8.4	15.3	1.4	1.1
COc1cc(NC(=O)CSCc2ccc(Cl)cc2)c(C(=O)O)cc1OC	nt	6.1	nt	5.3	nt
SMILES	FLuc inh counter	TRAIL sens C8	PPC-1+TRAIL kill	HSP90 refold inh	FLuc stim CS
Cc1ccc(NC(=O)c2cc(-c3ccccc3)nn2-c2ccccc2)cc1	-6.7	3.0	15.4	-2.4	1.1
CCn1c2c(c3cc(Cl)ccc31)CCCC2=O	-3.9	-3.3	-17.4	64.4*	1
CN(C)c1ccc(N=Nc2ccccc2C(=O)OCC(=O)N(C)c2ccccc2)cc1	65.3*	31.6	32.9	2.6	0.3
CCCCCCCCCCn1ccc(=N)cc1	nt	55.0*	46.7	-5.8	nt
CC(NC(=O)C1CCCN1S(=O)(=O)c1ccccc1)c1ccccc1 (stereo not drawn)	nt	1.6	nt	-3.2	nt
COc1ccc(/C(C)=N/Nc2nc3ccccc3nc2C)cc1	nt	22.5	3.2	-3.1	nt
O=C(Cn1ncc(Cl)c(Cl)c1=O)c1ccc2c(c1)OCCO2	nt	88.8*	nt	nt	nt
Nc1cccc(-c2nc3ccccc3[nH]2)c1	39.3	17.9	23.4	4.9	0.6
Cc1ccc(S(=O)(=O)N2CCN(C(=O)CSC(=S)N3CCCC3)CC2)c(C)c1	nt	3.5	nt	nt	nt
Cc1cc(Nc2nc(Cl)c(Cl)cc2Cl)n(-c2ccccc2)n1	-1.9	6.7	10.7	26.4*	1
COc1ccc(C(=O)N2CCCC(C(N)=O)C2)cc1S(=O)(=O)N1CCOCC1 (stereo not drawn)	nt	-5.5	nt	nt	nt
CN(C)C(CNC(=O)c1ccc(S(=O)(=O)Nc2cccc(C(F)(F)F)c2)cc1)c1ccco1 (stereo not drawn)	nt	-1.3	nt	nt	nt
Cc1ccccc1OCC(O)CNC1CCC(NCC(O)COc2ccccc2C)CC1 (stereo not drawn)	nt	92.8*	nt	4.4	nt
CC(=Nc1ccc(Br)cc1)c1sc2ccccc2c1O	nt	39.2	24.0	-1.6	nt
Cc1cccc(NC(=O)/C=C/c2ccc(Cl)cc2)n1	83.0*	69.2*	-29.2	2.7	0.2
C(=N\c1nc2ccccc2[nH]1)/c1cccs1	70.8*	-7.4	12.4	1.1	0.3
Cc1ccc(OCC(=O)N2CCc3ccccc32)cc1	78.0*	42.8	45.0	-2.1	0.2
O=C(Nc1ccc(-n2cnnn2)cc1)c1cn2ccccc2n1	nt	33.6	23.5	-1.3	nt
OC[C@@H](O)C1OC2NC(=S)OC2C1O (stereo partly drawn)	-5.2	-19.9	-5.5	4.0	1.1
COC(=O)C(Cc1ccccc1)NC(=O)c1ccc(C)cc1 (stereo not drawn)	60.0*	-5.9	nt	7.7	0.4
Cc1ccc(S(=O)(=O)N2CCC(NC(=O)c3ccccc3)CC2)cc1	0.1	-10.1	8.2	-1.6	1
O=C(N/N=C/c1cccnc1)c1ccc([N+](=O)[O-])cc1	67.3*	12.4	26.0	-2.4	0.3
CCNc1nc(N)nc(-c2cc(Cl)ccc2O)n1	62.8*	46.6	42.5	4.0	0.4
Cc1onc(-c2ccccc2Cl)c1C(=O)N1CCN(C)CC1	nt	7.9	nt	-2.2	nt
N/C(=N\OC(=O)c1cccc(Cl)c1)c1cccnc1	68.3*	63.5*	20.7	-1.5	0.3
CC1([N+](=O)[O-])COC2(CCCCC2)OC1	nt	-5.7	nt	nt	nt
Cc1cccc(C(=O)Nc2ccc(C(=O)Nc3ccc(O)cc3)cc2)c1	nt	68.0*	nt	-3.5	nt

Assay outcomes deposited in PubChem BioAssay by several laboratories.
